Assay results: ChEMBL document CHEMBL1124505, “Inhibition of aminopeptidases by peptides containing ketomethylene and hydroxyethylene amide bond replacements” (J Med Chem, 1989)
One block for each molecule: values may come before it.

How the values were obtained:
[1] = biological target: T1, Renin (Homo sapiens, UniProt P00797); experiment: Inhibition of enzyme renin
T1 sequence (P00797 whole entry): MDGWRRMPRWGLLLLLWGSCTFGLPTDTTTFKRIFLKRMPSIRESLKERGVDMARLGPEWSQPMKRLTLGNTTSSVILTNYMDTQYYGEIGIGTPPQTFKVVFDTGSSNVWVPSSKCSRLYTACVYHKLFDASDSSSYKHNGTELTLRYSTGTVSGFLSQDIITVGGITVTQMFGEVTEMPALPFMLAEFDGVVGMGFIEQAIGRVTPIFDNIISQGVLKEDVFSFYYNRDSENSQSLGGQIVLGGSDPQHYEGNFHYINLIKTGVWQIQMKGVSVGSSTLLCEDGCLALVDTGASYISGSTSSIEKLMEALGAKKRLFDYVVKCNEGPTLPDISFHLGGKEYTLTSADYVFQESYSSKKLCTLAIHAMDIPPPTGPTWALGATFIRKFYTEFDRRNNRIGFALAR

[2] = biological target: T2, Aminopeptidase B (Rattus norvegicus, UniProt O09175); experiment: Competitive inhibition of aminopeptidase B or arginyl aminopeptidase purified from rat liver
T2 sequence (O09175 whole entry): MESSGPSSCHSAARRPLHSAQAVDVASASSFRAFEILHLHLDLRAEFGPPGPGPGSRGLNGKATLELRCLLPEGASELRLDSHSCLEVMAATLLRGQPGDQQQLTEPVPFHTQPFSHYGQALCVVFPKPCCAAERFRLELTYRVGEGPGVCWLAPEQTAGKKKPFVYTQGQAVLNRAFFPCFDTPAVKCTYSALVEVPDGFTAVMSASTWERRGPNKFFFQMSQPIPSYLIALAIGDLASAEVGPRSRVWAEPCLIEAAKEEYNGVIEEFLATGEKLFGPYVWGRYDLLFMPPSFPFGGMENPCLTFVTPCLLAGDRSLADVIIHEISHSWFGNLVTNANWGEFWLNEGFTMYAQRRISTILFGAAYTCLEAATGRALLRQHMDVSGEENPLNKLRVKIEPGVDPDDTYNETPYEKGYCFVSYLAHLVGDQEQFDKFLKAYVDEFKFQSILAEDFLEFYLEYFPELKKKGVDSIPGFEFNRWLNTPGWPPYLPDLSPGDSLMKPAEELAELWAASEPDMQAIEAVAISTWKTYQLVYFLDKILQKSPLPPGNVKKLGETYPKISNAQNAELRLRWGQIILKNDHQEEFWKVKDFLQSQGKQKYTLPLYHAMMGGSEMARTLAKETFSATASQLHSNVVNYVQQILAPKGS
How it was run: (§1)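 Arginyl aminopeptidase purified from rat liver. Substrate L-arginine p-nitroanilide in 0.10 M PIPES, pH 7.0, with 0.20 M NaCl and 1 mM DTT, at 25 °C. Initial velocities read as p-nitroaniline release at 405 nm (E = 9620 L/mol·cm). Slow-binding inhibitors preincubated 15 min with enzyme before substrate was added; others started by adding enzyme.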

[3] = biological target: T2, Aminopeptidase B; experiment: Competitive inhibition of aminopeptidase B or arginyl aminopeptidase purified from rat liver; Ki value reporting the slope effect(Kis); how it was run: as §1
[4] = biological target: T2, Aminopeptidase B; experiment: (§2) Inhibition of aminopeptidase B or arginyl aminopeptidase purified from rat liver; assay type: tissue-based
How it was run: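 Initial rates taken as p-nitroaniline release at 405 nm. Slow-binding inhibitors were preincubated with enzyme 15 min before substrate was added; others were started with enzyme.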

[5] = biological target: Pancreatic elastase (Sus scrofa, UniProt P08419+P00772); experiment: Inhibition of porcine pancreatic elastase; assay type: protein assay
[6] = biological target: T2, Aminopeptidase B; experiment: Non-competitive inhibition of aminopeptidase B or arginyl aminopeptidase purified from rat liver; Ki value reporting the Kid; how it was run: as §1
[7] = biological target: T2, Aminopeptidase B; experiment: Non-competitive inhibition of aminopeptidase B or arginyl aminopeptidase purified from rat liver; Ki value reporting the slope effect(Kis); how it was run: as §1
[8] = biological target: T2, Aminopeptidase B; experiment: Non-competitive inhibition of aminopeptidase B or arginyl aminopeptidase purified from rat liver; Ki value reporting the intercept effect(Kii); how it was run: as §1
[9] = biological target: T2, Aminopeptidase B; experiment: as §2; how it was run: as §1

IC50 [2]: > 400 µM
Structure (SMILES): CC(C)CCNC(=O)[C@@H](NC(=O)[C@H](C)CC(=O)[C@@H](N)CC(C)C)C(C)C

Ki [6]: 2.8 µM
Ki [7]: 8.8 µM
Ki [8]: 2 µM
Structure (SMILES): CC(CC(=O)[C@@H](N)CCCCN)C(=O)NC(Cc1ccccc1)C(=O)O (stereo partly specified)

Ki [3]: 36 µM
Structure (SMILES): CC(C)CCNC(=O)[C@@H](NC(=O)[C@H](CC(=O)[C@@H](N)CC(C)C)Cc1ccccc1)C(C)C

IC50 [9]: > 600 µM
Structure (SMILES): CC(C)CCNC(=O)C(NC(=O)C(Cc1ccccc1)CC(O)C(N)CC(C)C)C(C)C (stereo unspecified)

Ki [3]: 130 µM
Structure (SMILES): CC(C)CC(N)C(=O)CC(C)C(=O)O (stereo unspecified)

The next lines start with the molecule.

Structure (SMILES): CC(C)C[C@H](CN[C@H](CC(C)C)C(=O)N[C@H](C(=O)N[C@@H](Cc1ccc(O)cc1)C(=O)O)C(C)C)NC(=O)C(Cc1c[nH]cn1)NC(=O)[C@H](Cc1ccccc1)NC(=O)[C@@H]1CCCN1C(=O)C(N)Cc1c[nH]cn1 (stereo in doubt)
Ki [1]: 1 µM

Structure (SMILES): NCCCC[C@H](N)C(=O)CC(Cc1ccccc1)C(=O)O (stereo partly specified)
Ki [3]: 0.004 µM

Structure (SMILES): N=C(N)NCCC[C@H](N)C(=O)C[C@@H](Cc1ccc(O)cc1)C(=O)O
Ki [4]: 0.00084 µM

Structure (SMILES): NC(N)=NCCC[C@H](N)C(=O)C[C@@H](Cc1ccccc1)C(=O)O
Ki [4]: 0.0025 µM

Structure (SMILES): COC(=O)CCC(=O)C(C)NC(=O)c1ccccc1 (stereo unspecified)
Ki [5]: 4200 µM

Structure (SMILES): CC(C)C[C@@H](N)C(=O)CC(Cc1ccccc1)C(=O)O (stereo partly specified)
Ki [3]: 0.77 µM

Structure (SMILES): CC(C)C[C@H](NC(=O)[C@@H](O)[C@H](N)Cc1ccccc1)C(=O)O [UBENIMEX]
Ki [4]: 0.014 µM

Structure (SMILES): CC(CC(=O)[C@@H](N)CCCCN)C(=O)O (stereo partly specified)
Ki [3]: 2 µM

Structure (SMILES): CC(C)C[C@H](N)C(=O)CC(Cc1ccccc1)C(=O)O (stereo partly specified)
Ki [3]: 0.17 µM
